The test system of experiment [1] is K562. Put plainly: Cytotoxicity against human K562 cells after 48 hrs by MTT assay. It counts as functional, cell-based. Conditions: K562, 48 h. The procedure, abridged:
(§1)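 Cells seeded at 5 × 10⁴ cells/mL and allowed to settle 2 h (K562) or overnight (HepG2, HT-29). Compound in DMSO added, then 48 h further culture. Viability read by MTT with a microplate reader, normalized to DMSO-treated controls set as 100%. IC₅₀ obtained by nonlinear regression; each compound measured three times.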

The test system of the next experiment is HepG2. Put plainly: Cytotoxicity against human HepG2 cells after 48 hrs by MTT assay. It counts as functional, cell-based. Conditions: HepG2, 48 h. An outline of the steps:
as §1

The subject of another experiment is HT-29. In words: Cytotoxicity against human HT-29 cells after 48 hrs by MTT assay. Conditions: HT-29, 48 h. It counts as functional, cell-based. The procedure, abridged:
as §1

Experiment [2] has as its system K562. In words: Induction of apoptosis in human K562 cells at 30 nM after 12 hrs using annexin V-FITC and propidium iodide staining by flow cytometric analysis relative to control. It counts as functional. An outline of the steps:
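K562 cells cultured without or with 30 nM compound for 12 h. 1 × 10⁶ cells resuspended in binding buffer containing annexin V-FITC and propidium iodide and incubated 15 min. Further binding buffer added, then cells analysed by flow cytometry for phosphatidylserine exposure.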

Some results are limits rather than exact numbers.

On to `O=C1Nc2ccc(Br)cc2C1=O`, for which the IC50 with K562 [1], in the experiment with HepG2 and in the experiment on HT-29 was above 10000 nM each time.
Regarding `Cc1ccc2c(c1)C(=O)C(=O)N2`, the half-maximal inhibitory concentration (IC50) with K562 [1], in the experiment with HepG2 and in the experiment on HT-29 was above 10000 nM in each case.
Turning to `CCCCc1ccc2c(c1)C(=O)C(=O)N2`, the IC50 with K562 [1], in the experiment with HepG2 and in the experiment with HT-29 was above 10000 nM in each case.
Turning to `COC(=O)/C=C/c1ccc2c(c1)C(=O)C(=O)N2`, the half-maximal inhibitory concentration (IC50) with K562 [1] amounted to 220 nM; in the experiment on HepG2, 370 nM; with HT-29, 270 nM.
On the same counts, the results for `COC(=O)/C=C/c1ccc2c(c1)C(=O)C(=O)N2C` are 340 nM, 530 nM and 300 nM.
The corresponding values for `CCN1C(=O)C(=O)c2cc(/C=C/C(=O)OC)ccc21` are 170 nM, 400 nM and 210 nM.
The corresponding values for `COC(=O)/C=C/c1ccc2c(c1)C(=O)C(=O)N2Cc1ccccc1` are 40 nM, 40 nM and 70 nM.
As for `COC(=O)/C=C/c1ccc2c(c1)C(=O)C(=O)N2Cc1ccc(F)cc1`, the IC50 was found to be 30 nM in the experiment with K562 [1], 40 nM in the experiment on HepG2 and 60 nM in the experiment with HT-29.
Consider `COC(=O)/C=C/c1ccc2c(c1)C(=O)C(=O)N2Cc1ccc(C#N)cc1`, for which the values for the 50% inhibitory concentration (IC50) in the experiment with K562 [1], with HepG2 and in the experiment with HT-29 were 30 nM, 50 nM and 50 nM, respectively.
In the case of `COC(=O)/C=C/c1ccc2c(c1)C(=O)C(=O)N2Cc1ccc(C(F)(F)F)cc1`, the values for the half-inhibitory concentration (IC50) in the experiment with K562 [1], in the experiment on HepG2 and in the experiment on HT-29 were 40 nM, 70 nM and 40 nM, respectively.
On to `COC(=O)/C=C/c1ccc2c(c1)C(=O)C(=O)N2Cc1ccc(C)cc1`, for which the half-inhibitory concentration (IC50) was 40 nM with K562 [1], 40 nM with HepG2 and 30 nM in the experiment on HT-29.
`COC(=O)/C=C/c1ccc2c(c1)C(=O)C(=O)N2Cc1ccc(OC)cc1` returned an Activity in the experiment with K562 [2] of 37.2%. Also, the values for the half-inhibitory concentration (IC50) in the experiment with K562 [1], in the experiment with HepG2 and with HT-29 were 3 nM, 30 nM and 30 nM, respectively.
For the molecule `COC(=O)/C=C/c1ccc2c(c1)C(=O)C(=O)N2Cc1ccc(Cl)cc1`, the 50% inhibitory concentration (IC50) in the experiment on K562 [1] stood at 30 nM; in the experiment on HepG2, 40 nM; in the experiment with HT-29, 60 nM.
The corresponding values for `COC(=O)/C=C/c1ccc2c(c1)C(=O)C(=O)N2Cc1ccc(Cl)c(Cl)c1` are 60 nM, 160 nM and 210 nM.
Regarding `COC(=O)/C=C/c1ccc2c(c1)C(=O)C(=O)N2Cc1ccc(Br)cc1`, in the experiment with K562 [2], the Activity was 32.2%. The IC50 was 6 nM with K562 [1], 40 nM in the experiment on HepG2 and 30 nM in the experiment on HT-29.
Regarding `COC(=O)/C=C/c1ccc2c(c1)C(=O)C(=O)N2Cc1cccc(Br)c1`, the IC50 was found to be 30 nM with K562 [1], 170 nM in the experiment with HepG2 and 240 nM in the experiment on HT-29.
The corresponding values for `COC(=O)/C=C/c1ccc2c(c1)C(=O)C(=O)N2Cc1ccccc1Br` are 70 nM, 260 nM and 240 nM.
On to `COC(=O)/C=C/c1ccc2c(c1)C(=O)C(=O)N2Cc1ccc2ccccc2c1`, for which the IC50 stood at 40 nM with K562 [1], 90 nM in the experiment on HepG2 and 100 nM with HT-29.
Take `COC(=O)/C=C/c1ccc2c(c1)C(=O)C(=O)N2CCOc1ccccc1`: the IC50 with K562 [1] came out at 60 nM; in the experiment with HepG2, 210 nM; in the experiment with HT-29 it was 200 nM.
In the case of `COC(=O)/C=C/c1ccc2c(c1)C(=O)C(=O)N2Cc1cc(C)cc(C)c1`, the half-inhibitory concentration (IC50) in the experiment with K562 [1] came out at 40 nM; in the experiment with HepG2 it was 150 nM; in the experiment with HT-29, 70 nM.
As to `COC(=O)/C=C/c1cccc2c1C(=O)C(=O)N2Cc1ccc(OC)cc1`, the IC50 in the experiment on K562 [1] is 350 nM; in the experiment on HepG2, 5490 nM; with HT-29 it was 3120 nM.
On the same counts, the results for `COC(=O)/C=C/c1ccc2c(c1)N(Cc1ccc(OC)cc1)C(=O)C2=O` are 4860 nM, above 10000 nM and above 10000 nM.
Take `COC(=O)/C=C/c1cccc2c1N(Cc1ccc(OC)cc1)C(=O)C2=O`: the IC50 in the experiment on K562 [1] was 4130 nM; with HepG2, above 10000 nM; in the experiment with HT-29, above 10000 nM.
Regarding `CCOC(=O)/C=C/c1ccc2c(c1)C(=O)C(=O)N2Cc1ccc(OC)cc1`, the half-maximal inhibitory concentration (IC50) in the experiment with K562 [1] was determined as 10 nM; with HepG2, 90 nM; in the experiment with HT-29 it was 60 nM.
Turning to `CCOC(=O)/C=C/c1ccc2c(c1)C(=O)C(=O)N2Cc1ccc(Br)cc1`, the IC50 with K562 [1] was determined as 30 nM; in the experiment on HepG2 it was 290 nM; in the experiment with HT-29, 50 nM.
For the molecule `CCCCOC(=O)/C=C/c1ccc2c(c1)C(=O)C(=O)N2Cc1ccc(OC)cc1`, the IC50 with K562 [1] was 40 nM; in the experiment with HepG2, 630 nM; in the experiment with HT-29, 420 nM.
Take `CCCCOC(=O)/C=C/c1ccc2c(c1)C(=O)C(=O)N2Cc1ccc(Br)cc1`: the IC50 was 150 nM in the experiment with K562 [1], 650 nM in the experiment on HepG2 and 600 nM in the experiment on HT-29.
On the same counts, the results for `COc1ccc(CN2C(=O)C(=O)c3cc(/C=C/C(=O)OC(C)(C)C)ccc32)cc1` are 50 nM, 620 nM and 480 nM.
Take `CC(C)(C)OC(=O)/C=C/c1ccc2c(c1)C(=O)C(=O)N2Cc1ccc(Br)cc1`: the values for the IC50 with K562 [1], in the experiment with HepG2 and with HT-29 were 290 nM, 2050 nM and 730 nM, respectively.
In the case of `COc1ccc(CN2C(=O)C(=O)c3cc(/C=C/C(=O)OCCO)ccc32)cc1`, the IC50 came to 40 nM in the experiment with K562 [1], 860 nM in the experiment on HepG2 and 550 nM in the experiment with HT-29.
For the molecule `O=C(/C=C/c1ccc2c(c1)C(=O)C(=O)N2Cc1ccc(Br)cc1)OCCO`, the half-inhibitory concentration (IC50) in the experiment on K562 [1] came to 50 nM; with HepG2 it was 3660 nM; in the experiment on HT-29 it was 680 nM.
As for `COc1ccc(CN2C(=O)C(=O)c3cc(/C=C/C(=O)O)ccc32)cc1`, the IC50 with K562 [1], in the experiment on HepG2 and in the experiment with HT-29 was above 10000 nM each time.
Turning to `COc1ccc(CN2C(=O)C(=O)c3cc(/C=C/C(N)=O)ccc32)cc1`, the half-maximal inhibitory concentration (IC50) in the experiment on K562 [1] was 200 nM; with HepG2, 890 nM; with HT-29 it was 560 nM.
With `NC(=O)/C=C/c1ccc2c(c1)C(=O)C(=O)N2Cc1ccc(Br)cc1`, the figures for the concentration for half-maximal inhibition (IC50) with K562 [1], in the experiment with HepG2 and with HT-29 were 300 nM, above 10000 nM and 550 nM, respectively.
The corresponding values for `COc1ccc(CN2C(=O)C(=O)c3cc(/C=C/C(=O)N4CCOCC4)ccc32)cc1` are 720 nM, 7380 nM and 4240 nM.
For the molecule `O=C1C(=O)N(Cc2ccc(Br)cc2)c2ccc(/C=C/C(=O)N3CCOCC3)cc21`, the IC50 came out at 1380 nM in the experiment on K562 [1], 7790 nM in the experiment with HepG2 and 4590 nM in the experiment with HT-29.
The corresponding values for `COc1ccc(CN2C(=O)C(=O)c3cc(/C=C/C(=O)N4CCCC4)ccc32)cc1` are 460 nM, 7810 nM and 5230 nM.
For `O=C1C(=O)N(Cc2ccc(Br)cc2)c2ccc(/C=C/C(=O)N3CCCC3)cc21`, the results for the IC50 in the experiment with K562 [1], in the experiment on HepG2 and with HT-29 were 1710 nM, 6300 nM and 4420 nM, respectively.
The corresponding values for `COC(=O)/C=C/c1ccc2c(c1)C(O)C(=O)N2Cc1ccc(OC)cc1` (stereo not given) are 30 nM, 380 nM and 320 nM.
Take `COC(=O)/C=C/c1ccc2c(c1)C(O)C(=O)N2Cc1ccc(Br)cc1` (stereo not given): the 50% inhibitory concentration (IC50) amounted to 260 nM with K562 [1], 670 nM with HepG2 and 660 nM in the experiment on HT-29.
On the same counts, the results for `COC(=O)/C=C/c1ccc2c(c1)/C(=N/O)C(=O)N2Cc1ccc(OC)cc1` are 2110 nM, 3560 nM and 4940 nM.
The corresponding values for `COC(=O)/C=C/c1ccc2c(c1)/C(=N/O)C(=O)N2Cc1ccc(Br)cc1` are 2920 nM, 9960 nM and 3640 nM.
On to `COC(=O)/C=C/c1ccc2c(c1)CC(=O)N2Cc1ccc(OC)cc1`, for which the results for the IC50 with K562 [1], with HepG2 and with HT-29 were 990 nM, 9170 nM and 3720 nM, respectively.
`COC(=O)/C=C/c1ccc2c(c1)CC(=O)N2Cc1ccc(Br)cc1`: the IC50 in the experiment on K562 [1] is 3160 nM; in the experiment on HepG2 it was above 10000 nM; with HT-29, above 10000 nM.
Consider `COC(=O)/C=C/c1ccc2c(c1)C1(OCCO1)C(=O)N2Cc1ccc(OC)cc1`, for which the concentration for half-maximal inhibition (IC50) in the experiment with K562 [1] was 4890 nM; with HepG2, above 10000 nM; with HT-29 it was above 10000 nM.
For `COC(=O)/C=C/c1ccc2c(c1)C1(OCCO1)C(=O)N2Cc1ccc(Br)cc1`, the values for the IC50 in the experiment on K562 [1], in the experiment with HepG2 and in the experiment with HT-29 were 2630 nM, 7470 nM and 5110 nM, respectively.
The corresponding values for `O=C1Nc2ccc(Cl)cc2C1=O` are above 10000 nM, above 10000 nM and above 10000 nM.
On the same counts, the results for `O=C1Nc2ccc(F)cc2C1=O` [5-FLUOROISATIN] are above 10000 nM, above 10000 nM and above 10000 nM.
For `COc1ccc2c(c1)C(=O)C(=O)N2` [5-METHOXYISATIN], the 50% inhibitory concentration (IC50) in the experiment with K562 [1], in the experiment on HepG2 and in the experiment with HT-29 was above 10000 nM each time.
As to `CC[C@@]1(O)C(=O)OCc2c1cc1n(c2=O)Cc2cc3ccccc3nc2-1` [CAMPTOTHECIN], the half-maximal inhibitory concentration (IC50) in the experiment with K562 [1] was 40 nM; in the experiment with HepG2, 50 nM; in the experiment on HT-29 it was 60 nM.
On the same counts, the results for `O=C1Nc2ccccc2C1=O` [ISATIN] are above 10000 nM, above 10000 nM and above 10000 nM.

The record behind these values is ChEMBL document CHEMBL3102854, “Design, synthesis and in vitro cytotoxicity evaluation of 5-(2-carboxyethenyl)isatin derivatives as anticancer agents” (Bioorg Med Chem Lett, 2014).
